From ChEMBL document CHEMBL3044834, “Novel protoporphyrinogen oxidase inhibitors: 3H-pyrazolo[3,4-d][1,2,3]triazin-4-one derivatives” (J Agric Food Chem, 2008)

Key:
Assay type in all cases: functional
[1] = test system: Amaranthus retroflexus; test: Herbicidal activity against Amaranthus retroflexus assessed as inhibition of fresh weed plant weight at 187.5 g/ha using pre-emergence treatment protocol
[2] = test system: Echinochloa crus-galli; test: Herbicidal activity against Echinochloa crus-galli (barnyard grass) assessed as inhibition of fresh weed plant weight at 750 g/ha using pre-emergence treatment protocol
[3] = test system: Amaranthus retroflexus; test: Herbicidal activity against Amaranthus retroflexus assessed as inhibition of fresh weed plant weight at 750 g/ha using pre-emergence treatment protocol
Method in brief: (§1)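 Test compounds made up as emulsions by dissolving in 100 µL N,N-dimethylformamide, then adding a little Tween 20 and water. For post-emergence, weed seedlings at one leaf and one stem were sprayed at the same rates as the pre-emergence test. Fresh weight was recorded 15 days after treatment and expressed as percent inhibition versus controls. All treatments were run in triplicate.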

[4] = test system: Echinochloa crus-galli; test: Herbicidal activity against Echinochloa crus-galli (barnyard grass) assessed as inhibition of fresh weed plant weight at 187.5 g/ha using pre-emergence treatment protocol; method in brief: as §1
[5] = test system: Amaranthus retroflexus; test: Herbicidal activity against Amaranthus retroflexus assessed as inhibition of fresh weed plant weight at 375 g/ha using post-emergence treatment protocol; method in brief: as §1
[6] = test system: Digitaria sanguinalis; test: Herbicidal activity against Digitaria sanguinalis (hairy crabgrass) assessed as inhibition of fresh weed plant weight at 375 g/ha using pre-emergence treatment protocol
[7] = test system: Digitaria sanguinalis; test: Herbicidal activity against Digitaria sanguinalis (hairy crabgrass) assessed as inhibition of fresh weed plant weight at 750 g/ha using post-emergence treatment protocol; method in brief: as §1
[8] = test system: Digitaria sanguinalis; test: Herbicidal activity against Digitaria sanguinalis (hairy crabgrass) assessed as inhibition of fresh weed plant weight at 187.5 g/ha using post-emergence treatment protocol; method in brief: as §1
[9] = test system: Echinochloa crus-galli; test: Herbicidal activity against Echinochloa crus-galli (barnyard grass) assessed as inhibition of fresh weed plant weight at 375 g/ha using post-emergence treatment protocol; method in brief: as §1
[10] = test system: Digitaria sanguinalis; test: Herbicidal activity against Digitaria sanguinalis (hairy crabgrass) assessed as inhibition of fresh weed plant weight at 375 g/ha using post-emergence treatment protocol; method in brief: as §1
[11] = test system: Digitaria sanguinalis; test: Herbicidal activity against Digitaria sanguinalis (hairy crabgrass) assessed as inhibition of fresh weed plant weight at 750 g/ha using pre-emergence treatment protocol
[12] = test system: Echinochloa crus-galli; test: Herbicidal activity against Echinochloa crus-galli (barnyard grass) assessed as inhibition of fresh weed plant weight at 1500 g/ha using pre-emergence treatment protocol
[13] = test system: Brassica rapa subsp. oleifera; test: Herbicidal activity against Brassica rapa subsp. oleifera assessed as inhibition of fresh weed plant weight at 750 g/ha using post-emergence treatment protocol; method in brief: as §1
[14] = test system: Digitaria sanguinalis; test: Herbicidal activity against Digitaria sanguinalis (hairy crabgrass) assessed as inhibition of fresh weed plant weight at 1500 g/ha using pre-emergence treatment protocol
[15] = test system: Brassica rapa subsp. oleifera; test: Herbicidal activity against Brassica rapa subsp. oleifera assessed as inhibition of fresh weed plant weight at 375 g/ha using pre-emergence treatment protocol
[16] = test system: Amaranthus retroflexus; test: Herbicidal activity against Amaranthus retroflexus assessed as inhibition of fresh weed plant weight at 750 g/ha using post-emergence treatment protocol; method in brief: as §1
[17] = test system: Digitaria sanguinalis; test: Herbicidal activity against Digitaria sanguinalis (hairy crabgrass) assessed as inhibition of fresh weed plant weight at 1500 g/ha using post-emergence treatment protocol; method in brief: as §1
[18] = test system: Brassica rapa subsp. oleifera; test: Herbicidal activity against Brassica rapa subsp. oleifera assessed as inhibition of fresh weed plant weight at 187.5 g/ha using pre-emergence treatment protocol
[19] = test system: Brassica rapa subsp. oleifera; test: Herbicidal activity against Brassica rapa subsp. oleifera assessed as inhibition of fresh weed plant weight at 1500 g/ha using pre-emergence treatment protocol
[20] = test system: Amaranthus retroflexus; test: Herbicidal activity against Amaranthus retroflexus assessed as inhibition of fresh weed plant weight at 1500 g/ha using post-emergence treatment protocol; method in brief: as §1
[21] = test system: Brassica rapa subsp. oleifera; test: Herbicidal activity against Brassica rapa subsp. oleifera assessed as inhibition of fresh weed plant weight at 187.5 g/ha using post-emergence treatment protocol; method in brief: as §1
[22] = test system: Amaranthus retroflexus; test: Herbicidal activity against Amaranthus retroflexus assessed as inhibition of fresh weed plant weight at 1500 g/ha using pre-emergence treatment protocol
[23] = test system: Echinochloa crus-galli; test: Herbicidal activity against Echinochloa crus-galli (barnyard grass) assessed as inhibition of fresh weed plant weight at 1500 g/ha using post-emergence treatment protocol; method in brief: as §1
[24] = test system: Amaranthus retroflexus; test: Herbicidal activity against Amaranthus retroflexus assessed as inhibition of fresh weed plant weight at 187.5 g/ha using post-emergence treatment protocol; method in brief: as §1
[25] = test system: Echinochloa crus-galli; test: Herbicidal activity against Echinochloa crus-galli (barnyard grass) assessed as inhibition of fresh weed plant weight at 187.5 g/ha using post-emergence treatment protocol; method in brief: as §1
[26] = test system: Brassica rapa subsp. oleifera; test: Herbicidal activity against Brassica rapa subsp. oleifera assessed as inhibition of fresh weed plant weight at 1500 g/ha using post-emergence treatment protocol; method in brief: as §1
[27] = test system: Echinochloa crus-galli; test: Herbicidal activity against Echinochloa crus-galli (barnyard grass) assessed as inhibition of fresh weed plant weight at 750 g/ha using post-emergence treatment protocol; method in brief: as §1
[28] = test system: Echinochloa crus-galli; test: Herbicidal activity against Echinochloa crus-galli (barnyard grass) assessed as inhibition of fresh weed plant weight at 375 g/ha using pre-emergence treatment protocol; method in brief: as §1
[29] = test system: Digitaria sanguinalis; test: Herbicidal activity against Digitaria sanguinalis (hairy crabgrass) assessed as inhibition of fresh weed plant weight at 187.5 g/ha using pre-emergence treatment protocol
[30] = test system: Brassica rapa subsp. oleifera; test: Herbicidal activity against Brassica rapa subsp. oleifera assessed as inhibition of fresh weed plant weight at 750 g/ha using pre-emergence treatment protocol
[31] = test system: Brassica rapa subsp. oleifera; test: Herbicidal activity against Brassica rapa subsp. oleifera assessed as inhibition of fresh weed plant weight at 375 g/ha using post-emergence treatment protocol; method in brief: as §1
[32] = test system: Amaranthus retroflexus; test: Herbicidal activity against Amaranthus retroflexus assessed as inhibition of fresh weed plant weight at 375 g/ha using pre-emergence treatment protocol
[33] = test system: Digitaria sanguinalis; test: Herbicidal activity against Digitaria sanguinalis (hairy crabgrass) assessed as inhibition of fresh weed plant weight at 93.75 g/ha using pre-emergence treatment protocol
[34] = test system: Amaranthus retroflexus; test: Herbicidal activity against Amaranthus retroflexus assessed as inhibition of fresh weed plant weight at 93.75 g/ha using pre-emergence treatment protocol
[35] = test system: Echinochloa crus-galli; test: Herbicidal activity against Echinochloa crus-galli (barnyard grass) assessed as inhibition of fresh weed plant weight at 93.75 g/ha using pre-emergence treatment protocol
[36] = test system: Brassica rapa subsp. oleifera; test: Herbicidal activity against Brassica rapa subsp. oleifera assessed as inhibition of fresh weed plant weight at 93.75 g/ha using pre-emergence treatment protocol

SMILES	inhibition at 187.5 g/ha [1]	inhibition at 750 g/ha [2]	inhibition at 750 g/ha [3]	inhibition at 187.5 g/ha [4]	inhibition at 375 g/ha [6]	inhibition at 750 g/ha [11]	inhibition at 1500 g/ha [12]	inhibition at 1500 g/ha [14]	inhibition at 375 g/ha [15]	inhibition at 1500 g/ha [17]	inhibition at 187.5 g/ha [18]	inhibition at 1500 g/ha [19]	inhibition at 1500 g/ha [20]	inhibition at 1500 g/ha [22]	inhibition at 1500 g/ha [23]	inhibition at 1500 g/ha [26]	inhibition at 375 g/ha [28]	inhibition at 187.5 g/ha [29]	inhibition at 750 g/ha [30]	inhibition at 375 g/ha [32]	further results
C#CCN1C(=O)COc2cc(F)c(-n3nnc4c(cnn4CCC)c3=O)cc21	37.7%	87%	100%	43.7%	91.3%	93.5%	95.4%	100%	67.9%	33.9%	63.4%	98.1%	99.6%	100%	91.5%	90.7%	80.1%	80.4%	82.1%	73.8%	inhibition at 375 g/ha [5]: 41.5%; inhibition at 750 g/ha [7]: 16.7%; inhibition at 187.5 g/ha [8]: 0%; inhibition at 375 g/ha [9]: 19%; inhibition at 375 g/ha [10]: 5.6%; inhibition at 750 g/ha [13]: 70.3%; inhibition at 750 g/ha [16]: 87.8%; inhibition at 187.5 g/ha [21]: 35.4%; inhibition at 187.5 g/ha [24]: 14.6%; inhibition at 187.5 g/ha [25]: 0.5%; inhibition at 750 g/ha [27]: 61%; inhibition at 375 g/ha [31]: 64.6%
C#CCN1C(=O)COc2cc(F)c(-n3nnc4c(cnn4C)c3=O)cc21	66%	100%	100%	48.4%	100%	100%	100%	100%	95.6%	39.2%	77.7%	98.8%	71.8%	100%	58.4%	45.6%	94.8%	80%	97.1%	96.3%	inhibition at 93.75 g/ha [33]: 26.8%; inhibition at 93.75 g/ha [34]: 60.2%; inhibition at 93.75 g/ha [35]: 47.1%; inhibition at 93.75 g/ha [36]: 47.3%
